Laboratory results taken from PMC3374877 (Chembiochem, 2011).
“Also recorded” adds a separate entry of the source. Bridges are numbered along the chain shown (N, C = ends). Where no end group is shown, it is not given here.

Legend:
TLR4 = details: read-out: KD of full-length MD2 binding to TLR4; cited from earlier work
[1] = test system: TLR4 (RAW 264.7 macrophage cells); assay: Nitric oxide production in RAW 264.7 macrophages, LPS-induced TLR4 activation; format: cell-based; details: 50 μM peptide, LPS 50 ng/ml
How it was run: (§1)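 RAW 264.7 macrophages were stimulated with the TLR-specific ligand in the presence or absence of 50 μM peptide. Nitric oxide production was the read-out of pathway activation.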

rats = assay: Behavioural observation after peptide injection; format: in vivo, rat; details: rats of the CCI test; intrathecal injection of peptide stock solutions
[2] = test system: TLR2/TLR6 (RAW 264.7 macrophage cells); format: cell-based; details: 50 μM peptide, PGN 50 μg/ml
How it was run: as §1

whole human blood = assay: Haemolysis in whole human blood; format: cell-based; details: concentrations up to 500 μM
[3] = test system: TLR1/TLR2 (RAW 264.7 macrophage cells); format: cell-based; details: 50 μM peptide, Pam3CSK4 250 ng/ml
How it was run: as §1

[4] = molecular target: extracellular construct (a.a. 1–632) of human TLR4 (Homo sapiens, UniProt O00206); format: binding; details: fluorescence polarization
BV2 cells = assay: Cytotoxicity, trypan blue staining, BV2 cells; format: cell-based
RAW 264.7 cells = assay: Cytotoxicity, trypan blue staining, RAW 264.7 cells; format: cell-based
TLR4/MD2 complex = details: previously reported; cited from earlier work
[5] = test system: rats subjected to CCI of the sciatic nerve; assay: Chronic constriction injury; format: in vivo; details: rat CCI; intrathecal; summary in words
How it was run: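 Rats underwent chronic constriction injury and were tested at baseline, then on days 4 and 11 after surgery to confirm allodynia. After a pre-drug assessment, peptide was delivered intrathecally into the peri-spinal cerebrospinal fluid by the lumbar approach, at approximately 250 μM final in the intrathecal space. Vehicle was saline. Allodynia was reassessed 1, 3 and 24 h after injection.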

HEK 293 cells = assay: Cytotoxicity, trypan blue staining, HEK 293 cells; format: cell-based

Sequence of extracellular construct (a.a. 1–632) of human TLR4 (O00206 24-632): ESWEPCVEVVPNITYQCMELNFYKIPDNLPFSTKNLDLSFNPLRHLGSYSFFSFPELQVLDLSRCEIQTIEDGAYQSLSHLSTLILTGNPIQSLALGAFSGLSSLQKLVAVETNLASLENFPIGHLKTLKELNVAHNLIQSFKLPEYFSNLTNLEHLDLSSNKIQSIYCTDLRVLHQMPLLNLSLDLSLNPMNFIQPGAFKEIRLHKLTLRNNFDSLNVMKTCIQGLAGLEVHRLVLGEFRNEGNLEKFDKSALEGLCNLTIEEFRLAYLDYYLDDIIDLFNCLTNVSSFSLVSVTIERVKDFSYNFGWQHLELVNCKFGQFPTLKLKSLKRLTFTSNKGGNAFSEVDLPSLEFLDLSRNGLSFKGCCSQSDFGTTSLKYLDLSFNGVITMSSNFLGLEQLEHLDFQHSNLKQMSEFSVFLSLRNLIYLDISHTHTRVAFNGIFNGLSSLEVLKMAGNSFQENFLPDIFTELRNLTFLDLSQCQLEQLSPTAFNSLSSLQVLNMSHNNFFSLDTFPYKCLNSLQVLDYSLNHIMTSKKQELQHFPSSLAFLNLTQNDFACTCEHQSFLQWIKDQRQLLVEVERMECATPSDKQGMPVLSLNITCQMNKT

Substance | Kd (TLR4) | inhibition of TLR4 signalling (NO production) [1] | abnormal behaviours after injection (rats) | inhibition of TLR2/TLR6 signalling (NO production) [2] | haemolysis (whole human blood) | inhibition of TLR1/2 signalling (NO production) [3] | binding activity toward TLR4 (change in polarization) ([4]; TLR4 titrated, in words) | maximum polarization value ([4]; plateau upon addition of TLR4) | cytotoxicity (BV2 cells) | cytotoxicity (RAW 264.7 cells) | inhibition of TLR4 signalling, LPS antagonism (TLR4/MD2 complex) | suppression of neuropathic pain in vivo (summary statement) [5] | cytotoxicity (HEK 293 cells)
full-length MD2: myeloid differentiation factor 2, accessory protein required for TLR4 activation | 12 nM | – | – | – | – | – | – | – | – | – | – | – | –
CRGSAAAYSFCAALAGA (disulfide 1-11 (inferred)) [MD2-III] | – | no inhibition on the TLR4 signaling; also recorded: no inhibitory effect on the TLR4 signaling | – | – | – | – | – | – | – | – | – | – | –
CRGSDDDYSFCRALKGE (disulfide 1-11 (inferred)) [MD2-I] | – | significant reduced signals of LPS-induced TLR4 activation; also recorded: selectively inhibits the NO production induced by LPS | no abnormal behaviours were observed | negligible inhibitory effects; also recorded: without affecting other homologous TLRs | does not induce haemolysis | negligible inhibitory effects; also recorded: without affecting other homologous TLRs | robust increase | approximately 0.25 | little cytotoxicity | little cytotoxicity | abolishes TLR4 signalling by antagonizing its native ligand, lipopolysaccharide (LPS), binding to the TLR4/MD2 complex | moderate potency in an animal model; also recorded: able to suppress neuropathic pain in animal models; also recorded: could suppress neuropathic pain in vivo | little cytotoxicity
